Results taken from ChEMBL document CHEMBL3232791, “Synthesis and antibacterial evaluation of amino acid-antibiotic conjugates” (2014).

Experiments:
Assay type in all cases: functional
[1] = system: Bacillus subtilis; test: Antibacterial activity against Bacillus subtilis 168 assessed as growth inhibition at 20 ug/ml after 16 hrs by spectrophotometric analysis; settings: subsp. subtilis str. 168, 16 h, read-out: GI
Method in brief: (§1)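 Growth inhibition read as OD600 on 300 µL culture samples, with untreated control cultures taken as maximum growth. Percent inhibition = (OD600 control − OD600 treated) × 100 / OD600 control. Parent antibiotics and their conjugates were run in parallel at three concentrations per compound, in biological duplicate.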

[2] = system: Escherichia coli; test: Antibacterial activity against Escherichia coli DH5alpha assessed as growth inhibition at 2.5 ug/ml after 16 hrs by spectrophotometric method; settings: DH5[alpha], read-out: GI; method in brief: as §1
[3] = system: Escherichia coli; test: Antibacterial activity against Escherichia coli DH5alpha assessed as growth inhibition at 5 ug/ml after 16 hrs by spectrophotometric method; settings: DH5[alpha], read-out: GI; method in brief: as §1
[4] = system: Staphylococcus aureus; test: Antibacterial activity against Staphylococcus aureus RN4220 assessed as growth inhibition at 50 ug/ml after 16 hrs by spectrophotometric analysis; settings: RN4220, 16 h, read-out: GI; method in brief: as §1
[5] = system: Staphylococcus aureus; test: Antibacterial activity against Staphylococcus aureus RN4220 assessed as growth inhibition at 100 ug/ml after 16 hrs by spectrophotometric analysis; settings: RN4220, 16 h, read-out: GI; method in brief: as §1
[6] = system: Bacillus subtilis; test: Antibacterial activity against Bacillus subtilis 168 assessed as growth inhibition at 10 ug/ml after 16 hrs by spectrophotometric analysis; settings: subsp. subtilis str. 168, 16 h, read-out: GI; method in brief: as §1
[7] = system: Bacillus subtilis; test: Antibacterial activity against Bacillus subtilis 168 assessed as growth inhibition at 40 ug/ml after 16 hrs by spectrophotometric analysis; settings: subsp. subtilis str. 168, 16 h, read-out: GI; method in brief: as §1
[8] = system: Escherichia coli; test: Antibacterial activity against Escherichia coli DH5alpha assessed as growth inhibition at 10 ug/ml after 16 hrs by spectrophotometric method; settings: DH5[alpha], read-out: GI; method in brief: as §1
[9] = system: Staphylococcus aureus; test: Antibacterial activity against Staphylococcus aureus RN4220 assessed as growth inhibition at 200 ug/ml after 16 hrs by spectrophotometric analysis; settings: RN4220, 16 h, read-out: GI; method in brief: as §1
[10] = system: Staphylococcus aureus; test: Antibacterial activity against Staphylococcus aureus RN4220 assessed as growth inhibition at 30 ug/ml after 16 hrs by spectrophotometric analysis; settings: RN4220, 16 h, read-out: GI; method in brief: as §1
[11] = system: Pseudomonas aeruginosa; test: Antibacterial activity against Pseudomonas aeruginosa PAO1 assessed as growth inhibition at 40 ug/ml after 16 hrs by spectrophotometric analysis; settings: PAO1, 16 h, read-out: GI; method in brief: as §1
[12] = system: Bacillus subtilis; test: Antibacterial activity against Bacillus subtilis 168 assessed as growth inhibition at 5 ug/ml after 16 hrs by spectrophotometric analysis; settings: subsp. subtilis str. 168, 16 h, read-out: GI; method in brief: as §1
[13] = system: Escherichia coli; test: Antibacterial activity against Escherichia coli DH5alpha assessed as growth inhibition at 3 ug/ml after 16 hrs by spectrophotometric method; settings: DH5[alpha], read-out: GI; method in brief: as §1
[14] = system: Pseudomonas aeruginosa; test: Antibacterial activity against Pseudomonas aeruginosa PAO1 assessed as growth inhibition at 20 ug/ml after 16 hrs by spectrophotometric analysis; settings: PAO1, 16 h, read-out: GI; method in brief: as §1
[15] = system: Staphylococcus aureus; test: Antibacterial activity against Staphylococcus aureus RN4220 assessed as growth inhibition at 60 ug/ml after 16 hrs by spectrophotometric analysis; settings: RN4220, 16 h, read-out: GI; method in brief: as §1
[16] = system: Staphylococcus aureus; test: Antibacterial activity against Staphylococcus aureus RN4220 assessed as growth inhibition at 15 ug/ml after 16 hrs by spectrophotometric analysis; settings: RN4220, 16 h, read-out: GI; method in brief: as §1
[17] = system: Escherichia coli; test: Antibacterial activity against Escherichia coli DH5alpha assessed as growth inhibition at 0.75 ug/ml after 16 hrs by spectrophotometric method; settings: DH5[alpha], read-out: GI; method in brief: as §1
[18] = system: Pseudomonas aeruginosa; test: Antibacterial activity against Pseudomonas aeruginosa PAO1 assessed as growth inhibition at 10 ug/ml after 16 hrs by spectrophotometric analysis; settings: PAO1, 16 h, read-out: GI; method in brief: as §1
[19] = system: Escherichia coli; test: Antibacterial activity against Escherichia coli DH5alpha assessed as growth inhibition at 1.5 ug/ml after 16 hrs by spectrophotometric method; settings: DH5[alpha], read-out: GI; method in brief: as §1
[20] = system: Escherichia coli; test: Antibacterial activity against Escherichia coli DH5alpha assessed as growth inhibition at 75 ug/ml after 16 hrs by spectrophotometric method; settings: DH5[alpha], read-out: GI; method in brief: as §1
[21] = system: Escherichia coli; test: Antibacterial activity against Escherichia coli DH5alpha assessed as growth inhibition at 50 ug/ml after 16 hrs by spectrophotometric method; settings: DH5[alpha], read-out: GI; method in brief: as §1
[22] = system: Staphylococcus aureus; test: Antibacterial activity against Staphylococcus aureus RN4220 assessed as growth inhibition at 75 ug/ml after 16 hrs by spectrophotometric analysis; settings: RN4220, 16 h, read-out: GI; method in brief: as §1
[23] = system: Staphylococcus aureus; test: Antibacterial activity against Staphylococcus aureus RN4220 assessed as growth inhibition at 150 ug/ml after 16 hrs by spectrophotometric analysis; settings: RN4220, 16 h, read-out: GI; method in brief: as §1
[24] = system: Escherichia coli; test: Antibacterial activity against Escherichia coli DH5alpha assessed as growth inhibition at 100 ug/ml after 16 hrs by spectrophotometric method; settings: DH5[alpha], read-out: GI; method in brief: as §1
[25] = system: Staphylococcus aureus; test: Antibacterial activity against Staphylococcus aureus RN4220 assessed as growth inhibition at 300 ug/ml after 16 hrs by spectrophotometric analysis; settings: RN4220, 16 h, read-out: GI; method in brief: as §1

Row | SMILES | inhibition of growth at 20 µg/mL [1] [%] | inhibition of growth at 2.5 µg/mL [2] [%] | inhibition of growth at 5 µg/mL [3] [%] | inhibition of growth at 50 µg/mL [4] [%] | inhibition of growth at 100 µg/mL [5] [%] | inhibition of growth at 10 µg/mL [6] [%] | inhibition of growth at 40 µg/mL [7] [%] | inhibition of growth at 10 µg/mL [8] [%] | inhibition of growth at 200 µg/mL [9] [%] | inhibition of growth at 75 µg/mL [20] [%] | inhibition of growth at 50 µg/mL [21] [%] | inhibition of growth at 75 µg/mL [22] [%] | inhibition of growth at 150 µg/mL [23] [%] | inhibition of growth at 100 µg/mL [24] [%] | inhibition of growth at 300 µg/mL [25] [%] | also measured
1 | CCn1cc(C(=O)O)c(=O)c2cnc(N3CCN(C(=O)CNC(=O)OCc4ccccc4)CC3)nc21 | -7.68 | -13.4 | -11.1 | 32.9 | 52.2 | 88.2 | 91.7 | -8.93 | 57.4 |  |  |  |  |  |  | 
2 | CCn1cc(C(=O)O)c(=O)c2cnc(N3CCN(C(=O)[C@H](C)NC(=O)OCc4ccccc4)CC3)nc21 | 5.34 | -12 | -12.1 | 38 | 55.4 | 90.3 | 60.1 | 1.75 | 63 |  |  |  |  |  |  | 
3 | CCn1cc(C(=O)O)c(=O)c2cnc(N3CCN(C(=O)[C@@H](NC(=O)OCc4ccccc4)C(C)C)CC3)nc21 | 17 | -9.71 | -6.67 | 45.7 | 60 | 4.69 | 78.2 | 27.2 | 70.6 |  |  |  |  |  |  | 
4 | CCn1cc(C(=O)O)c(=O)c2cnc(N3CCN(C(=O)[C@H](Cc4ccccc4)NC(=O)OCc4ccccc4)CC3)nc21 | 13.8 | -11.5 | -6.38 | 49.6 | 60.1 | 6.09 | 77 | 9.45 | 72.9 |  |  |  |  |  |  | 
5 | CCn1cc(C(=O)O)c(=O)c2cnc(N3CCN(C(=O)[C@H](CCCCNC(=O)OCc4ccccc4)NC(=O)OCc4ccccc4)CC3)nc21 | -4.87 | -13.2 | -9.63 | -20.2 | 28.2 | -7.86 | 89.9 | -6.9 | 52.4 |  |  |  |  |  |  | 
6 | CCn1cc(C(=O)O)c(=O)c2cc(F)c(N3CCN(C(=O)CNC(=O)OCc4ccccc4)CC3)cc21 | 89.5 |  |  |  |  | 90.2 |  |  |  |  |  |  |  |  |  | inhibition of growth at 30 µg/mL [10]: 85.7%; inhibition of growth at 40 µg/mL [11]: 81.5%; inhibition of growth at 5 µg/mL [12]: 91.6%; inhibition of growth at 3 µg/mL [13]: 20.8%; inhibition of growth at 20 µg/mL [14]: 10.6%; inhibition of growth at 60 µg/mL [15]: 88.5%; inhibition of growth at 15 µg/mL [16]: 83.6%; inhibition of growth at 0.75 µg/mL [17]: 5.96%; inhibition of growth at 10 µg/mL [18]: -16.2%; inhibition of growth at 1.5 µg/mL [19]: 9.75%
7 | CCn1cc(C(=O)O)c(=O)c2cc(F)c(N3CCN(C(=O)[C@H](C)NC(=O)OCc4ccccc4)CC3)cc21 | 90.5 |  |  |  |  | 91.4 |  |  |  |  |  |  |  |  |  | inhibition of growth at 30 µg/mL [10]: 81.8%; inhibition of growth at 40 µg/mL [11]: 20.5%; inhibition of growth at 5 µg/mL [12]: 92.2%; inhibition of growth at 3 µg/mL [13]: 3.52%; inhibition of growth at 20 µg/mL [14]: -14.2%; inhibition of growth at 60 µg/mL [15]: 91%; inhibition of growth at 15 µg/mL [16]: 74.1%; inhibition of growth at 0.75 µg/mL [17]: 0.21%; inhibition of growth at 10 µg/mL [18]: -26.8%; inhibition of growth at 1.5 µg/mL [19]: -0.24%
8 | CCn1cc(C(=O)O)c(=O)c2cc(F)c(N3CCN(C(=O)C(C)NC(=O)OCc4ccccc4)CC3)cc21 (stereo unspecified) | 90.3 |  |  |  |  | 91.4 |  |  |  |  |  |  |  |  |  | inhibition of growth at 30 µg/mL [10]: 77.9%; inhibition of growth at 40 µg/mL [11]: 25.8%; inhibition of growth at 5 µg/mL [12]: 92.3%; inhibition of growth at 3 µg/mL [13]: 0.77%; inhibition of growth at 20 µg/mL [14]: -19.8%; inhibition of growth at 60 µg/mL [15]: 86.1%; inhibition of growth at 15 µg/mL [16]: 51.5%; inhibition of growth at 0.75 µg/mL [17]: -4.73%; inhibition of growth at 10 µg/mL [18]: -25.7%; inhibition of growth at 1.5 µg/mL [19]: 1.25%
9 | Cc1ncc([N+](=O)[O-])n1CCOC(=O)CNC(=O)OCc1ccccc1 |  |  |  |  |  |  |  |  |  | 1.61 | 8.23 | 0.33 | 23.5 | 6.59 | 23.6 | 
10 | Cc1ncc([N+](=O)[O-])n1CCOC(=O)[C@H](C)NC(=O)OCc1ccccc1 |  |  |  |  |  |  |  |  |  | 3.79 | 2.22 | 8.86 | 22.5 | 8.28 | 45.9 | 
11 | Cc1ncc([N+](=O)[O-])n1CCOC(=O)[C@@H](NC(=O)OCc1ccccc1)C(C)C |  |  |  |  |  |  |  |  |  | 3.26 | 3.28 | -7.76 | -7.76 | 4.47 | 13.7 | 
12 | Cc1ncc([N+](=O)[O-])n1CCOC(=O)[C@H](Cc1ccccc1)NC(=O)OCc1ccccc1 |  |  |  |  |  |  |  |  |  | 5.73 | 4.44 | -0.03 | 6.66 | 7.7 | 20.5 | 
13 | Cc1ncc([N+](=O)[O-])n1CCOC(=O)[C@H](CCCCNC(=O)OCc1ccccc1)NC(=O)OCc1ccccc1 |  |  |  |  |  |  |  |  |  | 62.5 | 51.9 | -2.96 | 22.3 | 70 | 68 | 
14 | Cc1ncc([N+](=O)[O-])n1CCO [METRONIDAZOLE] |  |  |  |  |  |  |  |  |  | 8.2 | 6.64 | -14.3 | -9.9 | 15 | 16.4 | 
15 | CCn1cc(C(=O)O)c(=O)c2cnc(N3CCNCC3)nc21 [PIPEMIDIC ACID] | 26 | -13 | -9.68 | 26.2 | 44.4 | 18.2 | 79.8 | 7.89 | 61.8 |  |  |  |  |  |  | 
